ChEMBL document CHEMBL1126849, “Synthesis of A-ring fluorinated derivatives of (17 alpha,20E/Z)-[125I]iodovinylestradiols: effect on receptor binding and receptor-mediated target tissue uptake” (J Med Chem, 1993)

Assays:
Rattus norvegicus [1] = experiment: Biodistribution in liver of immature female rat after 1 hr administration of 3 micro Ci (111 kBq) in the presence of (+E2); type: ADME, organism-based; details: in vivo
How it was run: (§1)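 Immature female Long Evans rats (21–24 days, 45–70 g), unanesthetized in retention cages, given 3 µCi (111 kBq) 125I-labeled steroid i.v. via lateral tail vein. Vehicle was ethanol diluted in saline containing 1% Tween-80, giving 9% ethanol final. The blocking group received 60 µg unlabeled estradiol co-injected. Rats were killed under ether by axillary bleeding, and tissues were KCl-washed and gamma-counted. Data are %ID/g, mean ± SE, n=3–5.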

Rattus norvegicus [2] = experiment: Biodistribution in kidney of immature female rat after 12 hour administration of 3 micro Ci (111 kBq) in the absence of 60 microg estradiol; type: ADME, organism-based; details: in vivo; how it was run: as §1
Rattus norvegicus [3] = experiment: Biodistribution in kidney of immature female rat after 1 hr administration of 3 micro Ci (111 kBq) in the absence of 60 microg estradiol; type: ADME, organism-based; details: in vivo; how it was run: as §1
Rattus norvegicus [4] = experiment: Biodistribution in liver of immature female rat after 3 hour administration of 3 micro Ci (111 kBq) in the absence of 60 microg estradiol; type: ADME, organism-based; details: in vivo; how it was run: as §1
Rattus norvegicus [5] = experiment: Biodistribution in liver of immature female rat after 5 hour administration of 3 micro Ci (111 kBq) in the absence of 60 microg estradiol; type: ADME, organism-based; details: in vivo; how it was run: as §1
Rattus norvegicus [6] = experiment: Biodistribution in lungs of immature female rat after 12 hour administration of 3 micro Ci (111 kBq) in the absence of 60 microg estradiol; type: ADME, organism-based, Lung; details: in vivo
How it was run: (§2)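 Immature female Long Evans rats (21–24 days, 45–70 g), three to five per group, given 125I-labeled steroid (3 μCi, 111 kBq) by lateral tail vein without anesthesia. Vehicle: ethanol diluted in saline with 1% Tween-80, final ethanol 9%, 0.22 μm filtered. +E2 groups received 60 μg unlabeled estradiol co-injected. Killed under ether at set times; tissues KCl-washed, blotted, weighed, gamma counted; %ID/g, mean with SE.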

Rattus norvegicus [7] = experiment: Biodistribution in lungs of immature female rat after 1 hr administration of 3 micro Ci (111 kBq) in the presence of (+E2); type: ADME, organism-based, Lung; details: in vivo; how it was run: as §1
Rattus norvegicus [8] = experiment: Biodistribution in lungs of immature female rat after 5 hour administration of 3 micro Ci (111 kBq) in the absence of 60 microg estradiol; type: ADME, organism-based, Lung; details: in vivo; how it was run: as §2
Rattus norvegicus [9] = experiment: Biodistribution in fat of immature female rat after 12 hour administration of 3 micro Ci (111 kBq) in the absence of 60 microg estradiol; type: ADME, organism-based, Adipose tissue; details: in vivo; how it was run: as §1
Rattus norvegicus [10] = experiment: Biodistribution in fat of immature female rat after 1 hr administration of 3 micro Ci (111 kBq) in the absence of 60 microg estradiol; type: ADME, organism-based, Adipose tissue; details: in vivo; how it was run: as §1
Rattus norvegicus [11] = experiment: Biodistribution in fat of immature female rat after 1 hr administration of 3 micro Ci (111 kBq) in the presence of (+E2); type: ADME, organism-based, Adipose tissue; details: in vivo; how it was run: as §1
Rattus norvegicus [12] = experiment: Biodistribution in fat of immature female rat after 3 hour administration of 3 micro Ci (111 kBq) in the absence of 60 microg estradiol; type: ADME, organism-based, Adipose tissue; details: in vivo; how it was run: as §1
Rattus norvegicus [13] = experiment: Biodistribution in fat of immature female rat after 5 hour administration of 3 micro Ci (111 kBq) in the absence of 60 microg estradiol; type: ADME, organism-based, Adipose tissue; details: in vivo; how it was run: as §1
Rattus norvegicus [14] = experiment: Biodistribution in muscle of immature female rat after 12 hour administration of 3 micro Ci (111 kBq) in the absence of 60 microg estradiol; type: ADME, organism-based, Muscle tissue; details: in vivo; how it was run: as §2
Rattus norvegicus [15] = experiment: Biodistribution in muscle of immature female rat after 5 hour administration of 3 micro Ci (111 kBq) in the absence of 60 microg estradiol; type: ADME, organism-based, Muscle tissue; details: in vivo; how it was run: as §2
Rattus norvegicus [16] = experiment: Biodistribution in spleen of immature female rat after 12 hour administration of 3 micro Ci (111 kBq) in the absence of 60 microg estradiol; type: ADME, organism-based; details: in vivo; how it was run: as §2
Rattus norvegicus [17] = experiment: Biodistribution in spleen of immature female rat after 1 hr administration of 3 micro Ci (111 kBq) in the presence of (+E2); type: ADME, organism-based; details: in vivo; how it was run: as §2
Rattus norvegicus [18] = experiment: Biodistribution in spleen of immature female rat after 3 hour administration of 3 micro Ci (111 kBq) in the absence of 60 microg estradiol; type: ADME, organism-based; details: in vivo; how it was run: as §2
Rattus norvegicus [19] = experiment: Biodistribution in blood of immature female rat after 5 hour administration of 3 micro Ci (111 kBq) in the absence of 60 microg estradiol; type: ADME, organism-based; details: in vivo; how it was run: as §1
Rattus norvegicus [20] = experiment: Biodistribution in kidney of immature female rat after 5 hour administration of 3 micro Ci (111 kBq) in the absence of 60 microg estradiol; type: ADME, organism-based; details: in vivo; how it was run: as §1
Rattus norvegicus [21] = experiment: Biodistribution in uterus / spleen, muscle, lungs of immature female rat after 12 hour administration of 3 micro Ci (111 kBq) in the absence of 60 microg estradiol; type: ADME, organism-based; details: in vivo
How it was run: (§3)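 Immature female Long Evans rats (21–24 days, 45–70 g), 3–5 per group, unanesthetized in retention cages, given 3 μCi (111 kBq) 125I-labeled steroid by lateral tail vein. Vehicle: ethanol diluted with saline containing 1% Tween-80, final ethanol 9%. +E2 group co-injected 60 μg unlabeled estradiol (1 h only). Killed under ether; tissues KCl-washed, weighed, gamma-counted. Output: %ID/g (mean, SE) and uterus to blood or nontarget (muscle, spleen, lungs) ratios.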

Rattus norvegicus [22] = experiment: Biodistribution in uterus / spleen, muscle, lungs of immature female rat after 1 hr administration of 3 micro Ci (111 kBq) in the absence of 60 microg estradiol; type: ADME, organism-based; details: in vivo
How it was run: (§4)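 Same in vivo procedure: immature female Long Evans rats (21–24 days), three to five per group, 3 μCi (111 kBq) tracer i.v. via tail vein in 9% ethanol/saline/1% Tween-80, ± 60 μg estradiol co-injected at 1 h. Uterus %ID/g (gamma counting) divided by blood, or by nontarget organ (muscle, spleen, lungs), %ID/g to give ratios.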

Rattus norvegicus [23] = experiment: Biodistribution in uterus of immature female rat after 1 hr administration of 3 micro Ci (111 kBq) in the absence of 60 microg estradiol; type: ADME, organism-based; details: in vivo; how it was run: as §3
Rattus norvegicus [24] = experiment: Biodistribution in uterus of immature female rat after 3 hour administration of 3 micro Ci (111 kBq) in the absence of 60 microg estradiol; type: ADME, organism-based; details: in vivo; how it was run: as §3
Rattus norvegicus [25] = experiment: Biodistribution in thyroid of immature female rat after 5 hour administration of 3 micro Ci (111 kBq) in the absence of 60 microg estradiol; type: ADME, organism-based, Thyroid gland; details: in vivo; how it was run: as §2
Rattus norvegicus [26] = experiment: Biodistribution in uterus / blood of immature female rat after 1 hr administration of 3 micro Ci (111 kBq) in the absence of 60 microg estradiol; type: ADME, organism-based; details: in vivo; how it was run: as §4
Rattus norvegicus [27] = experiment: Biodistribution in uterus / blood of immature female rat after 1 hr administration of 3 micro Ci (111 kBq) in the presence of (+E2); type: ADME, organism-based; details: in vivo; how it was run: as §4
Rattus norvegicus [28] = experiment: Biodistribution in uterus / blood of immature female rat after 3 hour administration of 3 micro Ci (111 kBq) in the absence of 60 microg estradiol; type: ADME, organism-based; details: in vivo; how it was run: as §4
Rattus norvegicus [29] = experiment: Biodistribution in uterus / blood of immature female rat after 5 hour administration of 3 micro Ci (111 kBq) in the absence of 60 microg estradiol; type: ADME, organism-based; details: in vivo; how it was run: as §4
[30] = target: Estrogen receptor (Mus musculus) (UniProt O08537+P19785); experiment: Relative binding affinity (RBA) against murine cytoplasmic estrogen receptor incubated at 0-4 degree Celsius for 18 hours; type: protein assay
How it was run: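 Competitive binding on murine uterine cytoplasmic extract with 20 nM [3H]estradiol and competitor steroids at 2 nM–20 μM, incubated 18 h at 0–4 °C. RBA = 100 × ratio of […] concentration giving 50% competition for specific binding. Mean of three experiments with SD.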

Estrogen receptor (Mus musculus), sequence (O08537 whole entry, looked up): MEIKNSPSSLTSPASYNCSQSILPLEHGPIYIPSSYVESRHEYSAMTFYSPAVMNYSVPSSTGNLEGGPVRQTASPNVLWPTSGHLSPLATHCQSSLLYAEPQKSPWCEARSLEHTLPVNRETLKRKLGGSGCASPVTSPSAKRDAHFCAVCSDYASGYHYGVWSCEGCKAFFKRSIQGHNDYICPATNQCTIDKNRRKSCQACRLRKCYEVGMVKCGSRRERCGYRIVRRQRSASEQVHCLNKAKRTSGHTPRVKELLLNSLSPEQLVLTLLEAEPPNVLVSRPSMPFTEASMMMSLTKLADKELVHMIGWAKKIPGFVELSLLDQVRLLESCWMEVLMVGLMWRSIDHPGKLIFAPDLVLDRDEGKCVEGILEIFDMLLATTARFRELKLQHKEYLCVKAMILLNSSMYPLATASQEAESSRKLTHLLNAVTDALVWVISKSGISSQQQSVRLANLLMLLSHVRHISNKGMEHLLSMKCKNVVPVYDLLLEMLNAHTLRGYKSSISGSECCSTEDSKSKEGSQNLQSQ
Estrogen receptor (Mus musculus), sequence (P19785 whole entry, looked up): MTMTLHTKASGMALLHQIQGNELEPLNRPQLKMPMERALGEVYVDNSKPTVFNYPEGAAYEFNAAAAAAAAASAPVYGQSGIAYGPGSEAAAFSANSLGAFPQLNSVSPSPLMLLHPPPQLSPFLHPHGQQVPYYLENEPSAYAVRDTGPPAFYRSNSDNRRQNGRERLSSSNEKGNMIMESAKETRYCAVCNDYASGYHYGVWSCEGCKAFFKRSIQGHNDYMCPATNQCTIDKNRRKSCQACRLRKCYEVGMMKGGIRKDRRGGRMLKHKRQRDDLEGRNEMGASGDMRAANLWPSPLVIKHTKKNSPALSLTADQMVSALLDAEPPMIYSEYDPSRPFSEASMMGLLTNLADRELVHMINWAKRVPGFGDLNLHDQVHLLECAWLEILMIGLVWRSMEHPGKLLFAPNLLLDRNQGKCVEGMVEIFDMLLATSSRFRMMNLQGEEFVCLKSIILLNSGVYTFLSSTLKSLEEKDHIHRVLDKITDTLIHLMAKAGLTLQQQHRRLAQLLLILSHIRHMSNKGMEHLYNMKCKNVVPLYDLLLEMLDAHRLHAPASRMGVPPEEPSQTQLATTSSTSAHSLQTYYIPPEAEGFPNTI

Structure (SMILES): C[C@@H]1Cc2cc(O)c(F)cc2[C@H]2CC[C@@]3(C)[C@@H](CC[C@@]3(O)/C=C\I)[C@H]12
- ID/g (Rattus norvegicus [1]): 1.83%
- ID/g (Rattus norvegicus [2]): 0.36%
- ID/g (Rattus norvegicus [3]): 1.11%
- ID/g (Rattus norvegicus [4]): 1.81%
- ID/g (Rattus norvegicus [5]): 2.51%
- ID/g (Rattus norvegicus [6]): 0.25%
- ID/g (Rattus norvegicus [7]): 0.42%
- ID/g (Rattus norvegicus [8]): 0.37%
- ID/g (Rattus norvegicus [9]): 0.84%
- ID/g (Rattus norvegicus [10]): 2.02%
- ID/g (Rattus norvegicus [11]): 1.58%
- ID/g (Rattus norvegicus [12]): 1.54%
- ID/g (Rattus norvegicus [13]): 2.2%
- ID/g (Rattus norvegicus [14]): 0.19%
- ID/g (Rattus norvegicus [15]): 0.29%
- ID/g (Rattus norvegicus [16]): 0.47%
- ID/g (Rattus norvegicus [17]): 0.56%
- ID/g (Rattus norvegicus [18]): 0.74%
- ID/g (Rattus norvegicus [19]): 0.33%
- ID/g (Rattus norvegicus [20]): 0.54%
- uterus to nontarget tissue ratio (Rattus norvegicus [21]): 15.99%
- uterus-to-nontarget tissue uptake ratio (Rattus norvegicus [22]): 5.13%
- ID/g (Rattus norvegicus [23]): 3.76%
- ID/g (Rattus norvegicus [24]): 4.03%
- ID/g (Rattus norvegicus [25]): 424%
- uterus-to-blood ratio of %ID/g (Rattus norvegicus [26]): 8.3%
- uterus/blood %ID/g ratio (Rattus norvegicus [27]): 1.2%
- uterus to blood %ID/g ratio (unitless) (Rattus norvegicus [28]): 14.81%
- uterus to blood ratio (Rattus norvegicus [29]): 11.08%
- RBA [30]: 28.6

Structure (SMILES): C[C@]12CC[C@@H]3c4ccc(O)c(F)c4CC[C@H]3[C@@H]1CC[C@@]2(O)/C=C\I
- ID/g (Rattus norvegicus [1]): 3.04%
- ID/g (Rattus norvegicus [2]): 0.74%
- ID/g (Rattus norvegicus [3]): 1.87%
- ID/g (Rattus norvegicus [4]): 1.95%
- ID/g (Rattus norvegicus [5]): 1.64%
- ID/g (Rattus norvegicus [6]): 0.8%
- ID/g (Rattus norvegicus [7]): 1.14%
- ID/g (Rattus norvegicus [8]): 0.56%
- ID/g (Rattus norvegicus [9]): 0.75%
- ID/g (Rattus norvegicus [10]): 4.3%
- ID/g (Rattus norvegicus [11]): 3.41%
- ID/g (Rattus norvegicus [12]): 1.96%
- ID/g (Rattus norvegicus [13]): 1.71%
- ID/g (Rattus norvegicus [14]): 0.37%
- ID/g (Rattus norvegicus [15]): 0.38%
- ID/g (Rattus norvegicus [16]): 0.43%
- ID/g (Rattus norvegicus [17]): 0.56%
- ID/g (Rattus norvegicus [18]): 0.48%
- ID/g (Rattus norvegicus [19]): 0.47%
- ID/g (Rattus norvegicus [20]): 0.58%
- uterus to nontarget tissue ratio (Rattus norvegicus [21]): 31.56%
- uterus-to-nontarget tissue uptake ratio (Rattus norvegicus [22]): 8.31%
- ID/g (Rattus norvegicus [23]): 10.44%
- ID/g (Rattus norvegicus [24]): 7.96%
- ID/g (Rattus norvegicus [25]): 117%
- uterus-to-blood ratio of %ID/g (Rattus norvegicus [26]): 15.19%
- uterus/blood %ID/g ratio (Rattus norvegicus [27]): 1.65%
- uterus to blood %ID/g ratio (unitless) (Rattus norvegicus [28]): 17.08%
- uterus to blood ratio (Rattus norvegicus [29]): 22.6%
- RBA [30]: 66.9

Structure (SMILES): C[C@]12CC[C@@H]3c4cc(F)c(O)cc4CC[C@H]3[C@@H]1CC[C@@]2(O)/C=C\I
- ID/g (Rattus norvegicus [1]): 2.58%
- ID/g (Rattus norvegicus [2]): 0.14%
- ID/g (Rattus norvegicus [3]): 0.88%
- ID/g (Rattus norvegicus [4]): 1.76%
- ID/g (Rattus norvegicus [5]): 1.16%
- ID/g (Rattus norvegicus [6]): 0.12%
- ID/g (Rattus norvegicus [7]): 0.75%
- ID/g (Rattus norvegicus [8]): 0.24%
- ID/g (Rattus norvegicus [9]): 0.19%
- ID/g (Rattus norvegicus [10]): 2.19%
- ID/g (Rattus norvegicus [11]): 2.88%
- ID/g (Rattus norvegicus [12]): 2.21%
- ID/g (Rattus norvegicus [13]): 1.13%
- ID/g (Rattus norvegicus [14]): 0.05%
- ID/g (Rattus norvegicus [15]): 0.14%
- ID/g (Rattus norvegicus [16]): 0.17%
- ID/g (Rattus norvegicus [17]): 1%
- ID/g (Rattus norvegicus [18]): 0.29%
- ID/g (Rattus norvegicus [19]): 0.3%
- ID/g (Rattus norvegicus [20]): 0.3%
- uterus to nontarget tissue ratio (Rattus norvegicus [21]): 20.54%
- uterus-to-nontarget tissue uptake ratio (Rattus norvegicus [22]): 7.32%
- ID/g (Rattus norvegicus [23]): 4.41%
- ID/g (Rattus norvegicus [24]): 5.44%
- ID/g (Rattus norvegicus [25]): 149.9%
- uterus-to-blood ratio of %ID/g (Rattus norvegicus [26]): 7.34%
- uterus/blood %ID/g ratio (Rattus norvegicus [27]): 1.2%
- uterus to blood %ID/g ratio (unitless) (Rattus norvegicus [28]): 12.98%
- uterus to blood ratio (Rattus norvegicus [29]): 12.09%
- RBA [30]: 53.7
